The source made the active and inactive calls. The rule behind the calls is not given here.
Key:
HCT-116 [1] = experiment: Cytotoxicity against p53-deficient human HCT116 cells after 72 hrs by MTT assay; assay type: functional, cell-based; details: HCT-116, 72 h
Outline: (§1)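 Cells seeded at 2 × 10³ per well, 24 h later exposed continuously 72 h to varying concentrations; then 0.5 mg/mL MTT in phenol red-free DMEM 3 h at 37 °C, formazan dissolved in 2-propanol/HCl, OD 570 nm. Viability relative to DMSO vehicle; IC50 = concentration reducing viability by 50%; triplicate wells, at least three independent experiments, mean ± SD.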

HCT-116 [2] = experiment: Inhibition of mitosis in human HCT116 cells assessed as appearance of tripolar and multipolar spindle at 10 uM after 24 hrs by immunofluorescence assay; assay type: functional; design: scale not given: the % may be the effect or the level left
Outline: (§2)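 Cells treated 24 h on chamber slides, fixed in ice-cold methanol, blocked with 1% goat serum, stained with mouse anti-β-tubulin (1:50) then FITC anti-mouse, DAPI counterstained; 100 mitotic cells per treatment scored at 100× oil for spindle type (normal bipolar, bipolar with lagging chromosomes, tri/multipolar, monopolar). Mean ± SD of two experiments.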

HCT-116 [3] = experiment: Induction of senescence in human HCT116 cells assessed as beta galactosidase activity at 20 uM
HCT-116 [4] = experiment: Induction of apoptosis in human HCT116 cells assessed as appearance of tetraploid nucleus at 5 to 20 uM after 48 hrs by flow cytometry; assay type: functional, cell-based
Outline: (§3)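 Subconfluent cultures exposed continuously to compound; floating and trypsinized adherent cells pooled, PBS-washed, fixed in ice-cold 70% ethanol 30 min, RNase (100 µg/mL) treated, stained with propidium iodide, DNA content measured by flow cytometry to give G1, S, G2/M, apoptotic (sub-G1) and polyploid fractions. Experiments repeated at least twice.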

HCT-116 [5] = experiment: Cell cycle arrest in human HCT116 cells assessed as accumulation at G2/M phase after 24 hrs by propidium iodide staining-based flow cytometry; assay type: functional; outline: as §3
HCT-116 [6] = experiment: Induction of apoptosis in human HCT116 cells harboring p53 protein assessed as effect on apoptotic index at 20 uM after 72 hrs by DNA laddering assay; assay type: functional
Outline: (§4)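 Floating and trypsin-detached adherent cells pooled, cytospun, fixed and TUNEL-labelled; apoptotic index scored among 500 nuclei, three experiments. In parallel, DNA extracted (proteinase K/SDS overnight 56 °C, phenol/chloroform, RNase A) and run on 1.8% agarose/ethidium bromide gel in 0.5× TBE for laddering. Controls received 0.2% DMSO; 24, 48, 72 h treatments.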

HCT-116 [7] = experiment: Induction of apoptosis in human HCT116 cells assessed as appearance of hypodiploid nucleus at 5 to 20 uM after 48 hrs by flow cytometry; assay type: functional, cell-based; outline: as §3
A549 [8] = experiment: Cell cycle arrest in human A549 cells assessed as accumulation at G2/M phase at 20 uM after 24 hrs by propidium iodide staining-based flow cytometry; assay type: functional; outline: as §3
Caco-2 = experiment: Cytotoxicity against human Caco2 cells after 72 hrs by MTT assay; assay type: functional, cell-based; details: Caco-2, 72 h; outline: as §1
HCT-116 [9] = experiment: Inhibition of mitosis in human HCT116 cells assessed as appearance of bipolar spindle with large mass of lagging chromosomes at spindle poles at 5 uM after 24 hrs by immunofluorescence assay; assay type: functional; design: scale not given: the % may be the effect or the level left; outline: as §2
HCT-116 [10] = experiment: Inhibition of mitosis in human HCT116 cells assessed as appearance of monopolar spindle at 5 uM after 24 hrs by immunofluorescence assay; assay type: functional; design: scale not given: the % may be the effect or the level left; outline: as §2
HCT-116 [11] = experiment: Induction of apoptosis in human HCT116 cells assessed as effect on apoptotic index at 20 uM after 72 hrs by DNA laddering assay; assay type: functional; outline: as §4
HCT-116 [12] = experiment: Inhibition of mitosis in human HCT116 cells assessed as appearance of normal bipolar spindle at 20 uM after 24 hrs by immunofluorescence assay; assay type: functional; design: scale not given: the % may be the effect or the level left; outline: as §2
HT-29 = experiment: Cytotoxicity against human HT-29 cells after 72 hrs by SRB assay; assay type: functional, cell-based; details: HT-29, 72 h
Outline: (§5)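 Cells plated at 2 × 10³ per well 24 h before continuous 72 h exposure to a concentration series; fixed with cold 50% TCA 1 h at 4 °C, stained with 0.4% sulforhodamine B in 1% acetic acid 30 min, bound dye extracted in 10 mM Tris base, OD 540 nm. Viability as % of DMSO control; IC50 = concentration reducing viability 50%; triplicates, ≥3 experiments.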

SK-BR-3 = experiment: Cytotoxicity against human SKBR3 cells after 72 hrs by SRB assay; assay type: functional, cell-based; details: SK-BR-3, 72 h; outline: as §5
HCT-116 [13] = experiment: Cytotoxicity against human HCT116 cells after 72 hrs by MTT assay; assay type: functional, cell-based; details: HCT-116, 72 h
HCT-116 [14] = experiment: Inhibition of mitosis in human HCT116 cells assessed as mitotic index at 20 uM after 24 hrs by fluorescence assay; assay type: functional
Outline: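 Cells treated 24 h, collected as for cell cycle analysis, cytospun, fixed in cold methanol, stained with 3 µM DAPI; mitotic cells counted among 1000 cells under 40× objective. Mean ± SD from three independent experiments.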

HCT-116 [15] = experiment: Inhibition of mitosis in human HCT116 cells assessed as appearance of bipolar spindle with large mass of lagging chromosomes at spindle poles at 10 uM after 24 hrs by immunofluorescence assay; assay type: functional; design: scale not given: the % may be the effect or the level left; outline: as §2
HCT-116 [16] = experiment: Inhibition of mitosis in human HCT116 cells assessed as appearance of monopolar spindle at 10 uM after 24 hrs by immunofluorescence assay; assay type: functional; design: scale not given: the % may be the effect or the level left; outline: as §2
HCT-116 [17] = experiment: Induction of apoptosis in p53-deficient human HCT116 cells assessed as effect on apoptotic index at 20 uM after 72 hrs by DNA laddering assay; assay type: functional; outline: as §4
MCF7 = experiment: Cytotoxicity against human MCF7 cells after 72 hrs by SRB assay; assay type: functional, cell-based; details: MCF7, 72 h; outline: as §5
HCT-116 [18] = experiment: Inhibition of mitosis in human HCT116 cells assessed as appearance of normal bipolar spindle at 10 uM after 24 hrs by immunofluorescence assay; assay type: functional; design: scale not given: the % may be the effect or the level left; outline: as §2
AGS [19] = experiment: Cytotoxicity against human AGS cells after 72 hrs by MTT assay; assay type: functional, cell-based; outline: as §1
DU-145 [20] = experiment: Cell cycle arrest in human DU145 cells assessed as accumulation at G2/M phase at 20 uM after 24 hrs by propidium iodide staining-based flow cytometry; assay type: functional; outline: as §3
HCT-116 [21] = experiment: Inhibition of mitosis in human HCT116 cells assessed as appearance of tripolar and multipolar spindle at 5 uM after 24 hrs by immunofluorescence assay; assay type: functional; design: scale not given: the % may be the effect or the level left; outline: as §2
HCT-116 [22] = experiment: Inhibition of mitosis in human HCT116 cells assessed as appearance of bipolar spindle with large mass of lagging chromosomes at spindle poles at 20 uM after 24 hrs by immunofluorescence assay; assay type: functional; design: scale not given: the % may be the effect or the level left; outline: as §2
PC-3 = experiment: Cytotoxicity against human PC3 cells after 72 hrs by MTT assay; assay type: functional, cell-based; details: PC-3, 72 h; outline: as §1
[23] = Inhibition of tubulin polymerization after 1 hr
Outline: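 Cell-free assay: >97% pure tubulin in G-PEM buffer (80 mM PIPES, 2 mM MgCl2, 0.5 mM EGTA, 1 mM GTP, pH 6.9) plus 5% glycerol, with vehicle, compound (10, 20, 50 µM) or 3 µM paclitaxel, in pre-warmed plate at 37 °C; absorbance at 340 nm read every minute for 1 h. Repeated twice.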

HCT-116 [24] = experiment: Induction of apoptosis in human HCT116 cells assessed as appearance of hypodiploid nucleus at 20 uM after 72 hrs by TUNEL assay; assay type: functional, cell-based; outline: as §4
AGS [25] = experiment: Cell cycle arrest in human AGS cells assessed as accumulation at G2/M phase at 20 uM after 24 hrs by propidium iodide staining-based flow cytometry; assay type: functional; outline: as §3
HCT-116 [26] = experiment: Inhibition of mitosis in human HCT116 cells assessed as appearance of normal bipolar spindle at 5 uM after 24 hrs by immunofluorescence assay; assay type: functional; design: scale not given: the % may be the effect or the level left; outline: as §2
HCT-116 [27] = experiment: Inhibition of mitosis in human HCT116 cells assessed as appearance of tripolar and multipolar spindle at 20 uM after 24 hrs by immunofluorescence assay; assay type: functional; design: scale not given: the % may be the effect or the level left; outline: as §2
LoVo = experiment: Cytotoxicity against human LoVo cells after 72 hrs by MTT assay; assay type: functional, cell-based; outline: as §1
LNCaP = experiment: Cytotoxicity against human LNCAP cells after 72 hrs by SRB assay; assay type: functional, cell-based; outline: as §5
T98G = experiment: Cytotoxicity against human T98G cells after 72 hrs by SRB assay; assay type: functional, cell-based; outline: as §5
HCT-116 [28] = experiment: Cytotoxicity against human HCT116 cells harboring p53 protein after 72 hrs by MTT assay; assay type: functional, cell-based; details: HCT-116, 72 h; outline: as §1
A549 [29] = experiment: Cytotoxicity against human A549 cells after 72 hrs by SRB assay; assay type: functional, cell-based; details: A549, 72 h; outline: as §5
HCT-116 [30] = experiment: Inhibition of mitosis in human HCT116 cells assessed as appearance of monopolar spindle at 20 uM after 24 hrs by immunofluorescence assay; assay type: functional; design: scale not given: the % may be the effect or the level left; outline: as §2
DU-145 [31] = experiment: Cytotoxicity against human DU145 cells after 72 hrs by MTT assay; assay type: functional, cell-based; details: DU-145, 72 h; outline: as §1
HCT-116 [32] = experiment: Cell cycle arrest in human HCT116 cells assessed as accumulation at G2/M phase at 5 to 20 uM after 24 hrs by propidium iodide staining-based flow cytometry; assay type: functional; outline: as §3
[33] = Solubility of the compound at 20 uM

CC(=O)O[C@@H]1C=C[C@H](OCCCOc2cc(O)c3c(=O)c(-c4ccc(O)cc4)coc3c2)O[C@H]1C
IC50 (HCT-116 [1]): 6.21 µM | Activity (HCT-116 [2]): 15% | Activity (HCT-116 [3]): 31% | Activity (HCT-116 [4]): Active | Activity (HCT-116 [5]): Dose-dependent effect | Activity (HCT-116 [6]): 12% | Activity (HCT-116 [7]): Active | Activity (A549 [8]): 31.6% | IC50 (Caco-2): 23.3 µM | Activity (HCT-116 [9]): 14% | Activity (HCT-116 [10]): 0% | Activity (HCT-116 [11]): 12% | Activity (HCT-116 [12]): 16% | IC50 (HT-29): 36.1 µM | IC50 (SK-BR-3): 28 µM | IC50 (HCT-116 [13]): 4.76 µM | Activity (HCT-116 [14]): 13.2 | Activity (HCT-116 [15]): 38% | Activity (HCT-116 [16]): 3% | Activity (HCT-116 [17]): 15% | IC50 (MCF7): 8.88 µM | Activity (HCT-116 [18]): 44% | IC50 (AGS [19]): 3.05 µM | Activity (DU-145 [20]): 46.1% | Activity (HCT-116 [21]): 1% | Activity (HCT-116 [22]): 40% | IC50 (PC-3): 10.7 µM | inhibition [23]: Dose-dependent effect | Activity (HCT-116 [24]): Active | Activity (AGS [25]): 39.7% | Activity (HCT-116 [26]): 85% | Activity (HCT-116 [27]): 42% | IC50 (LoVo): 9.85 µM | IC50 (LNCaP): 18 µM | IC50 (T98G): 16.7 µM | IC50 (HCT-116 [28]): 4.76 µM | IC50 (A549 [29]): 14.7 µM | Activity (HCT-116 [30]): 2% | IC50 (DU-145 [31]): 14.5 µM

CC(=O)O[C@@H]1C=C[C@H](OCCOc2cc(O)c3c(=O)c(-c4ccc(O)cc4)coc3c2)O[C@H]1C
IC50 (HCT-116 [13]): 9.32 µM | Activity (HCT-116 [14]): 1.3 | Activity (HCT-116 [32]): inactive

CC(=O)OC[C@H]1O[C@@H](O[C@H]2C=C[C@@H](OCCOc3cc(O)c4c(=O)c(-c5ccc(O)cc5)coc4c3)O[C@@H]2COC(C)=O)[C@H](OC(C)=O)[C@@H](OC(C)=O)[C@H]1OC(C)=O
IC50 (HCT-116 [13]): > 20 µM | solubility [33]: Insoluble

CC(=O)OC[C@H]1O[C@H](OCCCCCOc2cc(O)c3c(=O)c(-c4ccc(O)cc4)coc3c2)C=C[C@@H]1OC(C)=O
Activity (HCT-116 [5]): Dose-dependent effect | IC50 (HCT-116 [13]): 8.45 µM | Activity (HCT-116 [14]): 5.2

O=c1c(-c2ccc(O)cc2)coc2cc(O)cc(O)c12 [GENISTEIN]
IC50 (Caco-2): > 100 µM | IC50 (HT-29): 52.8 µM | IC50 (SK-BR-3): 96.7 µM | IC50 (HCT-116 [13]): 34.9 µM | Activity (HCT-116 [14]): 1.8 | IC50 (MCF7): 62.7 µM | IC50 (AGS [19]): 41.7 µM | IC50 (PC-3): 65.2 µM | IC50 (LoVo): 15.9 µM | IC50 (LNCaP): 30.7 µM | IC50 (T98G): 89.4 µM | IC50 (A549 [29]): 43.1 µM | IC50 (DU-145 [31]): 47.3 µM

O=c1c(-c2ccc(O)cc2)coc2cc(OCCCCCO)cc(O)c12
IC50 (HCT-116 [13]): 6.92 µM | Activity (HCT-116 [14]): 3 | Activity (HCT-116 [32]): inactive
